Experimental findings from ChEMBL document CHEMBL4020814, “Synthesis, Binding Mode, and Antihyperglycemic Activity of Potent and Selective (5-Imidazol-2-yl-4-phenylpyrimidin-2-yl)[2-(2-pyridylamino)ethyl]amine Inhibitors of Glycogen Synthase Kinase 3” (J Med Chem, 2017) are described below.

SMILES strings stand for the structures.

A short description of data set [1]: Plasma concentration in diabetic db/db mouse at 30 mg/kg administered at 4.5 and 0.5 hrs prior to oral glucose challenge measured 20 mins post second dose. Conditions: plasma.
A short description of data set [2]: Inhibition of GSK3 expressed in CHO-IR cells expressing human insulin receptor assessed as glycogen synthase activation after 30 mins by filter paper assay. The format is cell-based, Cavia porcellus.
Data set [3] is described as follows: Inhibition of human GSK3 using biotin-CREB peptide substrate after 1 hr by scintillation counting method.
For data set [4], the species on record is Mus musculus. Kind of data set: Antidiabetic activity in diabetic db/db mouse assessed as time required for improved glucose disposal by oral glucose tolerance test. The format is functional. In short, it runs like this: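 db/db mice, 6–8 per group, fasted ~6 h (food removed 3 h before prebleed), dosed orally at −4.5 and −0.5 h relative to oral glucose (vehicle 10% captisol). Tail-snip blood glucose was read by glucometer or analyzer; plasma insulin was measured by ELISA.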

Data set [5] can be described thus: Stability in dog liver microsomes assessed as half life. Type of data set: ADME, Canis lupus familiaris, microsome.
Data set [6] is described as follows: Stability in rat liver microsomes assessed as half life. Type of data set: ADME, microsome.
Data set [7] is described as follows: Oral bioavailability in diabetic ZDF fa/fa rat at 8 mg/kg administered 4.5 and 0.5 hrs prior to oral glucose challenge. Conditions: in vivo. The format is ADME, organism-based.
Data set [8] concerns Rattus norvegicus. Kind of data set: Antidiabetic activity in diabetic ZDF fa/fa rat assessed as reduction in plasma glucose AUC at 8 mg/kg administered 4.5 and 0.5 hrs prior to oral glucose challenge by oral glucose tolerance test. Type of data set: functional. Also noted: scale not given: the % may be the effect or the level left. Put shortly: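 Obese 10-week-old ZDF (fa/fa) rats, n = 8/group, fasted overnight, given 8 mg/kg orally at 4.5 and 0.5 h before oral glucose challenge. Efficacy is the percent reduction in plasma glucose AUC versus untreated animals. Formulations were 15% captisol, 1% CMC or water with pH adjusted.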

The nature of data set [9]: Half life in diabetic ZDF fa/fa rat at 8 mg/kg administered 4.5 and 0.5 hrs prior to oral glucose challenge. The format is ADME, organism-based. Conditions: in vivo.
Data set [10] in a line: Stability in human liver microsomes assessed as half life. Type of data set: ADME, microsome. (Liver microsomes are vesicles of endoplasmic reticulum, rich in cytochrome P450 enzymes.)

Broadly, the EC50 is the concentration that produces a half-maximal response. Broadly, the IC50 is the concentration that gives 50% inhibition. In data set [1], `N#Cc1ccc(-c2nc(NCCNc3ccc([N+](=O)[O-])cn3)ncc2-n2ccnc2)cc1` showed a concentration at 20 min of 5000 ng/mL. Besides, the EC50 in data set [2] was 1300 nM. In [3], this compound yielded an IC50 of 11 nM.

Take `Cc1c[nH]c(-c2cnc(NCCNc3ccc([N+](=O)[O-])cn3)nc2-c2ccc(Cl)cc2Cl)n1`: the concentration at 20 min in data set [1] was found to be 19000 ng/mL. Further, the EC50 in data set [2] turned out to be 290 nM. This compound gave an IC50 in data set [3] of 8 nM.

Turning to `N#Cc1ccc(-c2nc(NCCNc3ccc([N+](=O)[O-])cn3)ncc2-c2ncc[nH]2)cc1`, the concentration at 20 min in data set [1] is 1000 ng/mL. Further, the EC50 in data set [2] came out at 5000 nM. In data set [3], this compound had an IC50 of 19 nM.

In the case of `CN1CCN(c2cnc(NCCNc3ccc([N+](=O)[O-])c(N)n3)nc2-c2ccc(Cl)cc2Cl)C(=O)C1`, in [1], the concentration at 20 min turned out to be 4000 ng/mL. Also, the EC50 in [2] is 30 nM. Further, the IC50 in [3] was 4 nM.

As to `Cc1c(C)c2c(c(C)c1O)CCC(C)(COc1ccc(CC3SC(=O)NC3=O)cc1)O2` (stereo not drawn) [TROGLITAZONE], the Time result in data set [4] was “<=2 weeks”.

For orientation: half-life means the time in which the quantity being followed falls by half. Turning to `Nc1nc(NCCNc2ncc(-c3ncc[nH]3)c(-c3ccc(Br)cc3Cl)n2)ccc1[N+](=O)[O-]`, the half-life in [5] and in data set [6] was over 30 min throughout. Moreover, the EC50 in data set [2] was determined as 430 nM. Also, the IC50 in data set [3] was found to be 4 nM.

Regarding `Nc1nc(NCCNc2ncc(-c3ncc[nH]3)c(-c3ccc(F)cc3Br)n2)ccc1[N+](=O)[O-]`, the half-life in data set [5] and in data set [6] was over 30 min each time. Also, the EC50 in [2] amounted to 220 nM. The compound further showed an IC50 in data set [3] of 4 nM.

On to `Nc1nc(NCCNc2ncc(-c3ncc[nH]3)c(-c3ccc(F)cc3F)n2)ccc1[N+](=O)[O-]`, for which the half-life in data set [5] and in data set [6] was over 30 min each time. The EC50 in [2] is 5650 nM. For the same compound, half-maximal inhibition in [3] (IC50) was put at 9 nM.

In turn, `O=[N+]([O-])c1ccc(NCCNc2ncc(-c3ncc[nH]3)c(-c3ccc(Cl)cc3Cl)n2)nc1` yielded a concentration at 20 min in data set [1] of 97000 ng/mL. Moreover, the bioavailability in data set [7] was 33%. For the same compound, the half-life in [5] is over 30 min; in data set [6], over 30 min; in data set [9] it was 143 min. In addition, the Activity in data set [8] worked out at 29%. In data set [2], the EC50 came out at 370 nM. Also, in [3], the IC50 worked out at 4 nM.

As to `Nc1nc(NCCNc2ncc(N3CCOCC3)c(-c3ccc(Cl)cc3Cl)n2)ccc1[N+](=O)[O-]`, the concentration at 20 min in data set [1] was determined as 1000 ng/mL. The EC50 in data set [2] came to 70 nM. Also, in [3], the IC50 worked out at 7 nM.

Consider `Nc1nc(NCCNc2ncc(CO)c(-c3ccc(Cl)cc3Cl)n2)ccc1[N+](=O)[O-]`, for which the concentration at 20 min in data set [1] was determined as 12000 ng/mL. Besides, in data set [2], the concentration for a half-maximal effect (EC50) is 150 nM. Also, half-maximal inhibition in [3] (IC50) was put at 7 nM.

In [1], `CN1CCN(c2cnc(NCCNc3ccc([N+](=O)[O-])c(N)n3)nc2-c2ccc(Cl)cc2Cl)CC1` came in with a concentration at 20 min of 3000 ng/mL. In addition, the EC50 in [2] was determined as 50 nM. In addition, in data set [3], the IC50 came out at 6 nM.

Regarding `Nc1nc(NCCNc2ncc(-c3ncc[nH]3)c(-c3ccc(Cl)cc3Br)n2)ccc1[N+](=O)[O-]`, the concentration at 20 min in data set [1] turned out to be 13000 ng/mL. Also, the half-life in data set [5] and in data set [6] was over 30 min throughout. The EC50 in data set [2] was determined as 260 nM. In [3], this compound displayed an IC50 of 6 nM.

`Cc1c[nH]c(-c2cnc(NCCNc3ccc([N+](=O)[O-])c(N)n3)nc2-c2ccc(Cl)cc2Cl)n1`: in data set [1], the concentration at 20 min worked out at 10000 ng/mL. In data set [7], this compound showed a bioavailability of 7%. In addition, the Activity in data set [8] is 24%. The EC50 in [2] was determined as 120 nM. The half-life in [9] was determined as 58 min. This compound yielded an IC50 in [3] of 2 nM.

On to `N#Cc1ccc(NCCNc2ncc(-c3ncc[nH]3)c(-c3ccc(Cl)cc3Cl)n2)nc1`, for which the half-life in data set [10] was 33 min; in [5] it was over 30 min; in [6], over 30 min; in [9], 52 min. In addition, in data set [1], the concentration at 20 min worked out at 29000 ng/mL. This compound returned a bioavailability in data set [7] of 21%. For the same compound, the Activity in [8] worked out at 18%. Also, in data set [2], the EC50 stood at 510 nM. Besides, the IC50 in data set [3] amounted to 4 nM.

Consider `Nc1nc(NCCNc2ncc(-c3ncc[nH]3)c(-c3cc(F)c(Cl)cc3F)n2)ccc1[N+](=O)[O-]`, for which the half-life in data set [5] and in data set [6] was over 30 min each time. The EC50 in data set [2] is 2190 nM. Besides, the half-inhibitory concentration (IC50) in [3] was 19 nM.

As for `FC(F)(F)c1ccc(NCCNc2ncc(-c3ncc[nH]3)c(-c3ccc(Cl)cc3Cl)n2)nc1`, the half-life in data set [5] and in data set [6] was over 30 min throughout. For the same compound, the EC50 in data set [2] was determined as 1240 nM. Moreover, the midpoint of inhibition in data set [3], the IC50, lay at 35 nM.

With `Nc1nc(NCCNc2ncc(-c3ncc[nH]3)c(-c3cc(F)c(F)cc3F)n2)ccc1[N+](=O)[O-]`, the half-life in data set [5] and in data set [6] was over 30 min throughout. Further, the 50% effective concentration (EC50) in data set [2] amounted to 6880 nM. Moreover, in data set [3], the IC50 came out at 38 nM.

`Nc1nc(NCCNc2ncc(-c3ncc[nH]3)c(-c3ccc(C(F)(F)F)cc3)n2)ccc1[N+](=O)[O-]`: the half-life in data set [5] and in [6] was over 30 min in each case. Also, the EC50 in data set [2] amounted to 5920 nM. In data set [3], this compound came in with an IC50 of 51 nM.

As to `Nc1nc(NCCNc2ncc(-c3ncc[nH]3)c(-c3ccc(Cl)cc3)n2)ccc1[N+](=O)[O-]`, the half-life in data set [5] and in [6] was over 30 min throughout. In addition, the EC50 in data set [2] was determined as 2500 nM. In [3], this compound came in with an IC50 of 31 nM.

`Nc1cnc(NCCNc2ccc([N+](=O)[O-])c(N)n2)nc1-c1ccc(Cl)cc1Cl` showed a concentration at 20 min in data set [1] of 1000 ng/mL. For the same compound, the EC50 in data set [2] turned out to be 290 nM. The compound also gave an IC50 in [3] of 10 nM.

Regarding `Nc1nc(NCCNc2ncc(-c3ncc[nH]3)c(-c3ccc(Br)cc3F)n2)ccc1[N+](=O)[O-]`, the half-life in data set [5] and in data set [6] was over 30 min each time. For the same compound, in [2], the EC50 came out at 500 nM. In addition, the IC50 in data set [3] was found to be 5 nM.

With `Nc1nc(NCCNc2ncc(-c3ncc[nH]3)c(-c3cc(F)ccc3F)n2)ccc1[N+](=O)[O-]`, the half-life in data set [5] and in [6] was over 30 min each time. In data set [2], the EC50 came to 3000 nM. In [3], this compound yielded a concentration for half-maximal inhibition (IC50) of 47 nM.

Regarding `Cc1cc(Cl)ccc1-c1nc(NCCNc2ccc([N+](=O)[O-])c(N)n2)ncc1-c1ncc[nH]1`, the half-life in data set [5] and in data set [6] was over 30 min in each case. The half-maximal effective concentration (EC50) in data set [2] turned out to be 810 nM. For the same compound, the half-maximal inhibitory concentration (IC50) in [3] was found to be 19 nM.

In data set [1], `N#Cc1ccc(NCCNc2ncc(-n3ccnc3)c(-c3ccc(Cl)cc3Cl)n2)nc1` came in with a concentration at 20 min of 13000 ng/mL. In addition, in data set [2], the EC50 turned out to be 790 nM. For the same compound, in [3], the IC50 was determined as 25 nM.

Regarding `N#Cc1ccc(-c2nc(NCCNc3ccc([N+](=O)[O-])c(N)n3)ncc2-c2ncc[nH]2)cc1`, the half-life in data set [5] and in data set [6] was over 30 min throughout. The EC50 in data set [2] was over 10000 nM. In data set [3], this compound yielded a half-inhibitory concentration (IC50) of 7 nM.

On to `Cc1ccc(-c2nc(NCCNc3ccc([N+](=O)[O-])c(N)n3)ncc2-c2ncc[nH]2)c(Br)c1`, for which the half-life in [5] and in data set [6] was over 30 min each time. Moreover, in data set [2], the EC50 stood at 50 nM. Inhibition in data set [3] was half-maximal at 4 nM (IC50).

In the case of `Nc1nc(NCCNc2ncc(-c3ncc[nH]3)c(-c3ccc(Cl)cc3F)n2)ccc1[N+](=O)[O-]`, the half-life in [5] and in data set [6] was over 30 min each time. The EC50 in data set [2] is 1020 nM. For the same compound, the IC50 in data set [3] amounted to 5 nM.

Take `CN(C)C(=N)NC(=N)N` [METFORMIN]: in [4], the Time result is recorded as “<=2 weeks”.
